Published values pooled from the literature.
Lines come from different studies, so protocols differ.
Cell line: PC-3
Read-out: cell growth or viability

SMILES | test | conditions | quantity | result
CN1CCN(C/C=N/NC(=O)Nc2cc3c(Nc4ccc(F)c(Cl)c4)ncnc3cc2O[C@H]2CCOC2)CC1 | MTT | 72 h | IC50 | 1830 nM
O=C(Nc1cccc(Oc2nccc(C(F)(F)F)c2Cl)c1)C1CCCN(C(=O)c2cc(C(F)(F)F)cc(C(F)(F)F)c2)C1 (stereo not shown) | WST-1 | 100 µM | inhibition | 0%
Cc1cc(C)cc(COc2cc3c(cc2OCc2cc(C)cc(C)c2)[C@H]2C[C@](O)(Cc4cn(Cc5ccc6ccccc6c5)nn4)C[C@H](C)N2CC3)c1 | MTT |  | IC50 | 264 nM
COCCCOc1ccnc(COc2ccc(NC(=O)Nc3ccc(OC)cc3)cc2)c1C | MTT | 72 h | IC50 | 47200 nM
O=C(CN1C(=O)/C(=C/c2ccc(Cl)cc2Cl)SC1=S)Nc1ccccc1 | MTT | 10 µM | inhibition | 19.2%
CSc1cccc(NC(=O)C2CCCN(C(=O)c3cccc(-c4ccco4)c3)C2)c1 (stereo not shown) | WST-1 | 100 µM | inhibition | 0%
COc1cc2ncnc(Nc3ccc(F)c(Cl)c3)c2cc1NC(=O)N/N=C/CN1CCCCC1 | MTT | 72 h | IC50 | 5760 nM
O=C(CN1C(=O)/C(=C/c2cccc(Cl)c2)SC1=S)Nc1ccccc1 | MTT | 10 µM | inhibition | 21%
COc1c(C)cnc(COc2ccc(NC(=O)Nc3cc(F)cc(F)c3)cc2)c1C | MTT | 72 h | IC50 | 57600 nM
COc1ccc(C(=O)/C=C/c2cccnc2)cc1S(N)(=O)=O | SRB | 48 h | GI50 | 16600 nM
O=C(Nc1cccc(N2CCCC2=O)c1)C1CCCN(C(=O)c2cc(C(F)(F)F)cc(C(F)(F)F)c2)C1 (stereo not shown) | WST-1 | 100 µM | inhibition | 0%
NC1(C(=O)N[C@@H](CCO)c2ccc(Cl)cc2)CCN(c2ncnc3[nH]ccc23)CC1 |  | 72 h | GI50 | > 8000 nM
O=C(N/N=C/c1cccn1CCN1CCCCC1)Nc1cc2c(Nc3ccc(F)c(Cl)c3)ncnc2cc1O[C@H]1CCOC1 | MTT | 72 h | IC50 | 1570 nM
COc1cccc(NC(=O)CN2C(=O)/C(=C/c3ccc(F)cc3)SC2=S)c1 | MTT | 10 µM | inhibition | 13%
C/C=C/C(=O)Nc1ccc(CCn2cc(C[C@@]3(O)C[C@@H]4c5cc(OCc6cc(C)cc(C)c6)c(OCc6cc(C)cc(C)c6)cc5CCN4[C@@H](C)C3)nn2)cc1 | MTT |  | IC50 | 273 nM
COc1ccc(C(=O)/C=C/c2c(F)cccc2Cl)cc1S(N)(=O)=O | SRB | 48 h | GI50 | 4700 nM
CC(C)(C)OC(=O)c1cccc(NC(=O)C2CCCN(C(=O)c3cc(C(F)(F)F)cc(C(F)(F)F)c3)C2)c1 (stereo not shown) | WST-1 | 100 µM | inhibition | 0%
COc1cccc(/C=C2\SC(=S)N(CC(=O)Nc3ccccc3)C2=O)c1 | MTT | 10 µM | inhibition | 10.6%
COc1ccc(C(=O)/C=C/c2ccc(Cl)c(Cl)c2)cc1S(N)(=O)=O | SRB | 10 µM | inhibition | 90%
COc1ccnc(COc2ccc(NC(=O)Nc3cccc(C(F)(F)F)c3)cc2)c1OC | MTT | 72 h | IC50 | 75000 nM
COc1cc(-c2ccc(-c3ccc(C(=N)N)nc3)s2)cc(OC)c1OC |  |  | GI50 | 3110 nM
CCN(CC)C/C=N/NC(=O)Nc1cc2c(Nc3ccc(F)c(Cl)c3)ncnc2cc1OC | MTT | 72 h | IC50 | 4400 nM

SMILES | test | conditions | quantity | result
COc1ccc(C(=O)/C=C/c2cccc(Cl)c2)cc1S(N)(=O)=O | SRB | 48 h | GI50 | 2200 nM
COc1cc2c(c(OC)c1OC)-c1ccc(OC)c(=O)cc1[C@@H](NC(C)=O)CC2 | MTT | 10 µM | inhibition | 58.6%
COc1ccc(C(=O)/C=C/c2ccc3ccccc3c2)cc1S(N)(=O)=O | SRB | 48 h | GI50 | 1800 nM
O=C(CN1C(=O)/C(=C/c2ccccc2O)SC1=S)Nc1ccccc1 | MTT | 10 µM | inhibition | 36.2%
COc1cccc(Oc2ccccc2NC(=O)CNC(=O)c2cccc3ccccc23)c1 | SRB | 48 h | GI50 | 282 nM
CCN(CC)CCCn1cccc1/C=N/NC(=O)Nc1cc2c(Nc3ccc(F)c(Cl)c3)ncnc2cc1OC | MTT | 72 h | IC50 | 1180 nM
COc1ccc(C(=O)/C=C/c2cc3c(cc2Br)OCO3)cc1S(N)(=O)=O | SRB | 48 h | GI50 | 6800 nM
O=C(N/N=C/CN1CCCCC1)Nc1cc2c(Nc3ccc(F)c(Cl)c3)ncnc2cc1O[C@H]1CCOC1 | MTT | 72 h | IC50 | 810 nM
Cc1c(OCC(F)(F)F)ccnc1COc1ccc(NC(=O)Nc2ccc(Cl)cc2)cc1 | MTT | 72 h | IC50 | > 100000 nM
Cc1cc(C)cc(COc2cc3c(cc2OCc2cc(C)cc(C)c2)[C@H]2C[C@](O)(Cc4cn(Cc5cnccn5)nn4)C[C@H](C)N2CC3)c1 | MTT |  | IC50 | 480 nM
Cc1c(OCC(F)(F)F)ccnc1COc1ccc(NC(=O)Nc2ccc(Cl)c(C(F)(F)F)c2)cc1 | MTT | 72 h | IC50 | 54200 nM
COc1cc2ncnc(Nc3ccc(F)c(Cl)c3)c2cc1NC(=O)N/N=C/c1cccn1CCCN1CCOCC1 | MTT | 72 h | IC50 | 50 nM
COc1cccc(NC(=O)CN2C(=O)/C(=C/c3ccco3)SC2=S)c1 | MTT | 10 µM | inhibition | 8.63%
Cc1cc(C)cc(COc2cc3c(cc2OCc2cc(C)cc(C)c2)[C@H]2C[C@](O)(Cc4cn(CCc5ccc(N)cc5)nn4)C[C@H](C)N2CC3)c1 | MTT |  | IC50 | 490 nM
O=C(Nc1cccc(Oc2ccccn2)c1)C1CCCN(C(=O)c2cc(C(F)(F)F)cc(C(F)(F)F)c2)C1 (stereo not shown) | WST-1 | 100 µM | inhibition | 0%
O=C(CN1C(=O)/C(=C/c2ccc(C(F)(F)F)cc2)SC1=S)Nc1ccccc1 | MTT | 10 µM | inhibition | 32.1%
COc1ccc(-c2ccc(-c3ccc(C(=N)N)nc3)s2)cc1 |  |  | GI50 | 1680 nM
C=CCOc1cccc(NC(=O)C2CCCN(C(=O)c3cc(C(F)(F)F)cc(C(F)(F)F)c3)C2)c1 (stereo not shown) | WST-1 | 100 µM | inhibition | 0%
COc1cc2ncnc(Nc3ccc(F)c(Cl)c3)c2cc1NC(=O)N/N=C/CN(C)C | MTT | 72 h | IC50 | 2780 nM
Cc1cc(C)cc(COc2cc3c(cc2OCc2cc(C)cc(C)c2)[C@H]2C[C@](O)(Cc4cn(Cc5ccc(C#N)cc5)nn4)C[C@H](C)N2CC3)c1 | MTT |  | IC50 | 371 nM
O=C(Nc1ccc(Cl)cn1)C1CCCN(C(=O)c2cc(C(F)(F)F)cc(C(F)(F)F)c2)C1 (stereo not shown) | WST-1 | 100 µM | inhibition | 0%
